{
  "source": "paper PMC5338879",
  "about": "(Journal of Hypertension, 2016)",
  "key": {"[1]": {"conditions": "intranasal administration; cited from earlier work"}, "[2]": {"tested_on": "premenopausal women with female sexual dysfunction", "assay": "Protocol-directed blood pressure-related withdrawals after randomization", "type": "in vivo, human", "method_in_brief": "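Ambulatory BP records were screened manually and programmatically for SBP ≥150 mmHg, DBP ≥95 mmHg, SBP rise ≥30 mmHg or DBP rise ≥15 mmHg. Flagged reports went to safety staff, including a hypertension expert blinded to treatment, who also reviewed activities, HR and other medications. Participants meeting the prespecified criteria (absolute level, change from baseline, duration) were withdrawn.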"}, "[3]": {"tested_on": "men with erectile dysfunction", "conditions": "single sc doses of 4–6 mg; cited from earlier work"}, "[4]": {"tested_on": "premenopausal women with female sexual dysfunction", "assay": "Ambulatory BP and heart rate monitoring after in-clinic subcutaneous doses", "type": "in vivo, human", "conditions": "for Increase in ambulatory SBP relative to placebo (abstract): second of two doses, 0 to 4-h postdose interval", "method_in_brief": "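Premenopausal women aged ≥21 years were randomized 1:1:1:1 to placebo or 0.75, 1.25 or 1.75 mg sc (anterior thigh or abdomen). The ambulatory monitor was fitted before each in-clinic dose and recorded at 15-min intervals. Baseline was the single-blind in-clinic placebo dose, and changes were placebo-subtracted over 0–4, >4–8, >8–24 and 0–24 h. SBP shifts were counted per 15 min against thresholds of 10/15 mmHg change and 150/160 mmHg absolute.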"}, "[5]": {"assay": "Plasma pharmacokinetics after in-clinic subcutaneous doses", "type": "in vivo, human", "conditions": "for Cmax, mean: plasma, LC-MS/MS", "method_in_brief": "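Blood was sampled predose and at 0.5, 1.0 and 2.0 h postdose at both double-blind in-clinic sc dosing visits (0.75, 1.25 or 1.75 mg). Plasma was assayed by validated LC-MS/MS. Noncompartmental analysis gave Cmax, Tmax, […] and AUC(0–2). For each dose level and visit, mean Cmax, range and coefficient of variation were reported.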"}, "[6]": {"tested_on": "premenopausal women with female sexual dysfunction", "assay": "Treatment-emergent adverse events, 12-week double-blind treatment", "type": "in vivo, human", "conditions": "all bremelanotide dosages; no marked dosage dependence", "method_in_brief": "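Adverse events were queried at every clinic visit after screening. Physical examination, vital signs, 12-lead ECG and clinical laboratory tests were also performed. Events were tabulated in all participants given at least one double-blind dose.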"}, "[7]": {"conditions": "high sc doses, men with erectile dysfunction; cited from earlier work"}, "[8]": {"conditions": "initial in-clinic dose, linear regression, all dose levels"}},
  "note": "Entries after “also recorded” stand apart in the source; their conditions may differ.",
  "data": [
    {"smiles": "CCCC[C@H](NC(C)=O)C(=O)N[C@H]1CC(=O)NCCCC[C@@H](C(=O)O)NC(=O)[C@H](Cc2c[nH]c3ccccc23)NC(=O)[C@H](CCCN=C(N)N)NC(=O)[C@@H](Cc2ccccc2)NC(=O)[C@H](Cc2cnc[nH]2)NC1=O", "note": "[bremelanotide]", "values": [
      {"measurement": "Variability in bioavailability", "setting": "[1]", "value": "wide variability in bioavailability"},
      {"measurement": "Participants withdrawn after randomization (BP-related)", "setting": "[2]; after a 0.75-mg dose, of 100", "value": 4, "unit": "%"},
      {"measurement": "Participants withdrawn after randomization (BP-related)", "setting": "[2]; after a 1.25-mg dose, of 99", "value": 9, "unit": "%"},
      {"measurement": "Participants withdrawn after randomization (BP-related)", "setting": "[2]; after a 1.75-mg dose, of 98", "value": 7, "unit": "%"},
      {"measurement": "Transient increases in clinic SBP", "setting": "[3]", "value": "4–5 mmHg"},
      {"measurement": "Proportion of SBP shift events lasting 15 min or less", "setting": "[4]; after bremelanotide dosing", "value": 88, "unit": "%"},
      {"measurement": "Number of clinically important shifts in SBP (>10 or >15 mmHg) lasting more than 30 min", "setting": "[4]; all bremelanotide doses", "value": "three"},
      {"measurement": "Patients with SBP increase at least 15 mmHg for more than 30 min", "setting": "[4]; any bremelanotide group", "value": "No patient"},
      {"measurement": "Patients with SBP more than 180 mmHg for more than 15 min", "setting": "[4]; any bremelanotide group", "value": "No patient; also recorded: no sustained elevations"},
      {"measurement": "Relationship between maximal change in HR and Cmax", "setting": "[4]; [8]", "value": "no relationship observed"},
      {"measurement": "Relationship between maximal change in SBP and Cmax", "setting": "[4]; [8]", "value": "no relationship observed"},
      {"measurement": "Duration of peak increases in ambulatory BP", "setting": "[4]; sc doses, typically", "value": "less than 15 min"},
      {"measurement": "Increase in ambulatory SBP relative to placebo (abstract)", "setting": "[4]; 1.25 mg sc, P 0.076", "value": 3.0, "unit": "mmHg"},
      {"measurement": "Increase in ambulatory SBP relative to placebo (abstract)", "setting": "[4]; 1.75 mg sc, P 0.027", "value": 3.2, "unit": "mmHg"},
      {"measurement": "Mean HR reductions", "setting": "[4]; subcutaneous doses, up to 8 h following administration", "value": "4.6–6.6 bpm"},
      {"measurement": "Dose proportionality of pharmacokinetics", "setting": "[5]; 0.75, 1.25, 1.75 mg sc, both in-clinic doses", "value": "dose proportionality; also recorded: dose-proportional increases in concentrations"},
      {"measurement": "Cmax", "setting": "[5]; human, in vivo, sc, 0.75 mg", "value": 37.5, "unit": "ng/mL"},
      {"measurement": "Cmax, mean", "setting": "[5]; second in-clinic dose 0.75 mg sc, n 89", "value": 37.3, "unit": "ng/mL"},
      {"measurement": "Cmax, mean", "setting": "[5]; second in-clinic dose 1.25 mg sc, n 84", "value": 60.1, "unit": "ng/mL"},
      {"measurement": "Cmax, mean", "setting": "[5]; second in-clinic dose 1.75 mg sc, n 88", "value": 77.7, "unit": "ng/mL"},
      {"measurement": "Most common adverse events", "setting": "[6]", "value": "nausea, flushing, and headache"},
      {"measurement": "Tmax", "setting": "[7]", "value": "0.5 to 1", "unit": "h"},
      {"measurement": "mean half-life", "setting": "[7]", "value": "1.9 to 2.7", "unit": "h"}
    ]}
  ]
}
